From ChEMBL document CHEMBL1143785, “N/C-4 substituted azetidin-2-ones: synthesis and preliminary evaluation as new class of antimicrobial agents” (2007) come the findings set out here.

The structures appear in SMILES notation. In brackets after ≈: the same amount, converted by molar mass. Activity calls are given as the source filed them. The calls are words filed in the database; no cut-off is given here.

Holding throughout (format): functional
Test [1] relates to Staphylococcus aureus. Nature of the test: Antimicrobial activity against Staphylococcus aureus at 400 ug/ml after 48 hrs by disc-diffusion assay. Particulars: for zone of inhibition at 400 µg/mL: read-out: IZ. In outline:
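Bacteria were grown 2.5 h in nutrient broth and spread evenly over dried agar plates. Sterile 6 mm paper discs were impregnated with 400 µg/mL compound and placed on the inoculated surface. A DMF solvent-only disc served as negative control and chloramphenicol as reference. Plates were incubated at 37 °C and inhibition zone diameter (mm) was read at 48 h.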
(In general: A growth-free zone around the sample is the usual read-out of agar diffusion tests.)

Test [2] relates to Salmonella typhi. Nature of the test: Antimicrobial activity against Salmonella typhi at 400 ug/ml after 48 hrs by disc-diffusion assay. Particulars: for inhibition zone (IZ): Salmonella enterica subsp. enterica serovar Typhi; for zone of inhibition at 400 µg/mL: Salmonella enterica, read-out: IZ. In outline:
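Disc diffusion. A few colonies were grown in nutrient broth for 2.5 h, then spread evenly on dried agar plates. Sterile 6 mm paper discs impregnated with compound were placed on the surface. Plates were incubated at 37 °C and the inhibition zone diameter in mm was read at 48 h. A DMF-only disc served as the negative control and chloramphenicol as the standard.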

For test [3], the system named is Bacillus anthracis. Nature of the test: Antimicrobial activity against Bacillus anthracis at 400 ug/ml after 48 hrs by disc-diffusion assay. Particulars: for zone of inhibition at 400 µg/mL: read-out: IZ.
Test [4] has as its system Aspergillus niger. Nature of the test: Antimicrobial activity against Aspergillus niger after 72 hrs by broth dilution assay. In outline:
(§1)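 Tube broth dilution in Sabouraud's Dextrose medium. Compound was dissolved in DMF and tested over 15.62 to 8000 µg/mL. Tubes were inoculated with fungal culture suspension and incubated at 25 °C for 72 h alongside a control. MIC was taken as the lowest concentration giving no turbidity.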
For orientation: Dilution methods test growth across graded concentrations, often in twofold steps.

Test [5] relates to Candida albicans. Nature of the test: Antimicrobial activity against Candida albicans after 72 hrs by broth dilution assay. In outline: as §1
Test [6] deals with Aspergillus fumigatus. Nature of the test: Antimicrobial activity against Aspergillus fumigatus after 72 hrs by broth dilution assay. In outline: as §1

Consider `OC(Cn1cncn1)(Cn1cncn1)c1ccc(F)cc1F` [FLUCONAZOLE], for which the “inhibition zone (IZ)” value in test [1], in test [2] and in test [3] was “inactive” in each case. The MIC – broadly, the least concentration at which growth counts as inhibited – amounted to 2000 µg/mL (≈ 6.53 mM) in test [4] and 250 µg/mL (≈ 0.816 mM) in test [5].
As to `COc1cc([C@@H]2[C@H](Cl)C(=O)N2NC(=O)CC(=O)Nc2ccccc2)ccc1OC(C)=O`, the zone of inhibition at 400 µg/mL in test [1] turned out to be 10 mm. Further, the “inhibition zone (IZ)” value in test [2] and in test [3] was “inactive” each time. The MIC came out at 4000 µg/mL (≈ 8.97 mM) in test [4] and 1000 µg/mL (≈ 2.24 mM) in test [5].
Consider `O=C(N[C@H](CO)[C@H](O)c1ccc([N+](=O)[O-])cc1)C(Cl)Cl` [CHLORAMPHENICOL], for which the figures for the zone of inhibition at 400 µg/mL in test [1], in test [2] and in test [3] were 32 mm, 36 mm and 34 mm, respectively. Moreover, the MIC result in test [6], in test [4] and in test [5] was “inactive” each time.
Consider `COc1cc([C@@H]2[C@H](Cl)C(=O)N2NC(=O)CC(=O)Nc2ccc(Cl)cc2)ccc1OC(C)=O`, for which the figures for the zone of inhibition at 400 µg/mL in test [1], in test [2] and in test [3] were 30 mm, 29 mm and 34 mm, respectively. Further, the MIC in test [4] worked out at 1000 µg/mL (≈ 2.08 mM); in test [5] it was 31.2 µg/mL (≈ 0.0651 mM).
Turning to `COc1cc([C@@H]2[C@H](Cl)C(=O)N2NC(=O)CC(=O)Nc2ccccc2Cl)ccc1OC(C)=O`, the figures for the zone of inhibition at 400 µg/mL in test [1] and in test [3] were 12 mm and 21 mm, respectively. Moreover, the “inhibition zone (IZ)” value in test [2] is “inactive”. For the same molecule, the minimum inhibitory concentration (MIC) worked out at 1000 µg/mL (≈ 2.08 mM) in test [4] and 500 µg/mL (≈ 1.04 mM) in test [5].
Turning to `COc1cc([C@@H]2[C@H](Cl)C(=O)N2NC(=O)CC(=O)Nc2cccc(Cl)c2)ccc1OC(C)=O`, the values for the zone of inhibition at 400 µg/mL in test [1], in test [2] and in test [3] were 26 mm, 17 mm and 22 mm, respectively. For the same molecule, the MIC was 2000 µg/mL (≈ 4.16 mM) in test [4] and 125 µg/mL (≈ 0.26 mM) in test [5].
Taken in the same sequence, the figures for `O=C1[C@@H](Cl)[C@@H](c2cc(/N=N/c3cccc([N+](=O)[O-])c3)ccc2O)N1c1ccc(Cl)cc1` were 30 mm, 27 mm, 32 mm, 1000 µg/mL (≈ 2.19 mM) and 125 µg/mL (≈ 0.273 mM).
On to `O=C1[C@@H](Cl)[C@@H](c2cc(/N=N/c3ccc([N+](=O)[O-])cc3)ccc2O)N1c1ccccc1`, for which the results for the zone of inhibition at 400 µg/mL in test [1] and in test [3] were 8 mm and 10 mm, respectively. Also, the “inhibition zone (IZ)” value in test [2] was “inactive”. The MIC entry in test [6] is “inactive”. In addition, the MIC was found to be 4000 µg/mL (≈ 9.46 mM) in test [4] and 2000 µg/mL (≈ 4.73 mM) in test [5].
On to `COc1cc([C@@H]2[C@H](Cl)C(=O)N2NC(=O)CC(=O)Nc2ccc([N+](=O)[O-])cc2)ccc1OC(C)=O`, for which the “inhibition zone (IZ)” value in test [1] and in test [2] was “inactive” throughout. Also, the zone of inhibition at 400 µg/mL in test [3] was found to be 12 mm. The figures for the MIC in test [4] and in test [5] were 4000 µg/mL (≈ 8.15 mM) and 1000 µg/mL (≈ 2.04 mM), respectively.
Regarding `O=C1[C@@H](Cl)[C@@H](c2cc(/N=N/c3cccc([N+](=O)[O-])c3)ccc2O)N1c1ccc(Br)cc1`, the zone of inhibition at 400 µg/mL came to 11 mm in test [1], 8 mm in test [2] and 17 mm in test [3]. The same molecule came in with an MIC in test [4] of 4000 µg/mL (≈ 7.97 mM). Besides, in test [5], the MIC entry was “inactive”.
`O=C1[C@@H](Cl)[C@@H](c2cc(/N=N/c3ccc([N+](=O)[O-])cc3)ccc2O)N1c1ccc(Br)cc1`: the “inhibition zone (IZ)” value in test [1] and in test [2] was “inactive” throughout. Further, the zone of inhibition at 400 µg/mL in test [3] was 8 mm. For the same molecule, in test [6], the MIC entry is “inactive”. Moreover, the minimum inhibitory concentration (MIC) in test [4] and in test [5] was 4000 µg/mL (≈ 7.97 mM) each time.
Regarding `COc1cc([C@@H]2[C@H](Cl)C(=O)N2NC(=O)CC(=O)Nc2ccccc2[N+](=O)[O-])ccc1OC(C)=O`, the zone of inhibition at 400 µg/mL in test [1] was 11 mm; in test [3] it was 17 mm. Moreover, the “inhibition zone (IZ)” value in test [2] was “inactive”. The MIC in test [4] was 4000 µg/mL (≈ 8.15 mM); in test [5], 2000 µg/mL (≈ 4.07 mM).
For `O=C1[C@@H](Cl)[C@@H](c2cc(/N=N/c3cccc([N+](=O)[O-])c3)ccc2O)N1c1ccc(F)cc1`, the zone of inhibition at 400 µg/mL in test [1] came out at 29 mm; in test [2], 21 mm; in test [3] it was 28 mm. The MIC in test [4] was found to be 500 µg/mL (≈ 1.13 mM); in test [5], 62.5 µg/mL (≈ 0.142 mM).
Regarding `O=C1[C@@H](Cl)[C@@H](c2cc(/N=N/c3ccc([N+](=O)[O-])cc3)ccc2O)N1c1ccc(Cl)cc1`, the zone of inhibition at 400 µg/mL in test [1] was 17 mm; in test [2], 10 mm; in test [3] it was 21 mm. Further, the MIC entry in test [6] was “inactive”. In addition, the results for the MIC in test [4] and in test [5] were 2000 µg/mL (≈ 4.37 mM) and 250 µg/mL (≈ 0.547 mM), respectively.
As for `O=C1[C@@H](Cl)[C@@H](c2cc(/N=N/c3cccc([N+](=O)[O-])c3)ccc2O)N1c1ccccc1`, the figures for the zone of inhibition at 400 µg/mL in test [1], in test [2] and in test [3] were 24 mm, 18 mm and 31 mm, respectively. Further, the MIC in test [4] was 4000 µg/mL (≈ 9.46 mM); in test [5], 1000 µg/mL (≈ 2.37 mM).
With `COc1cc([C@@H]2[C@H](Cl)C(=O)N2NC(=O)CC(=O)Nc2cccc([N+](=O)[O-])c2)ccc1OC(C)=O`, the zone of inhibition at 400 µg/mL in test [1] was 27 mm; in test [2], 31 mm; in test [3], 33 mm. The MIC in test [4] was found to be 2000 µg/mL (≈ 4.07 mM); in test [5], 62.5 µg/mL (≈ 0.127 mM).
For `O=C1[C@@H](Cl)[C@@H](c2cc(/N=N/c3ccc([N+](=O)[O-])cc3)ccc2O)N1c1ccc(F)cc1`, the “inhibition zone (IZ)” value in test [1] and in test [2] was “inactive” throughout. In test [3], the zone of inhibition at 400 µg/mL was 12 mm. In addition, the minimum inhibitory concentration (MIC) in test [4] amounted to 4000 µg/mL (≈ 9.07 mM); in test [5], 2000 µg/mL (≈ 4.54 mM).
